Key:
Cynomolgus monkey [1] = assay: Total drug recovery in female cynomolgus monkey at 6 mg/kg, po administered as single dose during 0 to 336 hrs by liquid scintillation counting; assay type: ADME, organism-based, Macaca fascicularis; design: dose 6 mg/kg, dosed compound name [14C]Sunitinib, route oral; conditions: in vivo
[2] = Drug concentration in female Lister Hooded pigmented rat eye assessed as radioactivity per gram of tissue at 20 mg/kg administered as single dose via gastric gavage measured after 168 hrs by autoradiographic analysis; assay type: ADME, organism-based; design: dose 20 mg/kg, dosed compound name [14C]Sunitinib; conditions: in vivo, po
In short: (§1)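 Lister Hooded (pigmented) rats, ca 7-8 weeks old, acclimated 7 days, given [14C]sunitinib L-malate by gastric gavage at 20 mg/kg (15 mg freebase/kg, 100 µCi/kg). One male and one female killed by CO2 at 24, 72, 168 and 336 h. Carcasses frozen in solid CO2/hexane and embedded in frozen cellulose. 30 µm sagittal cryosections were freeze-dried. Tissue radioactivity measured by quantitative whole-body autoradiography against calibration standards, with background subtracted.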

Rattus norvegicus [3] = assay: Total drug recovery in male Sprague-Dawley rat at 15 mg/kg, po administered as single dose during 0 to 72 hrs by liquid scintillation counting; assay type: ADME, organism-based; design: dose 15 mg/kg, dosed compound name [14C]Sunitinib, route oral; conditions: in vivo
[4] = Drug concentration in female albino rat bone marrow assessed as radioactivity per gram of tissue at 20 mg/kg administered as single dose via gastric gavage measured after 6 hrs by autoradiographic analysis; assay type: ADME, organism-based; design: dose 20 mg/kg, dosed compound name [14C]Sunitinib; conditions: in vivo, po
In short: (§2)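 Sprague Dawley (albino) rats, ca 7-8 weeks old, received a single gastric-gavage dose of [14C]sunitinib L-malate at 20 mg/kg (15 mg freebase/kg, 100 µCi/kg). One animal per sex killed by CO2 at 3, 6, 24, 72 and 168 h, then frozen in CO2/hexane. 30 µm sagittal sections were cut and freeze-dried. Radioactivity per gram quantified by whole-body autoradiography using regression against standards. LOQ 0.04–0.06 µg freebase equiv/g.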

Homo sapiens [5] = assay: Terminal half life as total radioactivity in human plasma at 50 mg, po administered as single dose measured up to 24 hrs by LC/MS/MS analysis; assay type: ADME, organism-based; design: dosed compound name [14C]Sunitinib; conditions: in vivo
Lung [6] = assay: Drug concentration in female albino rat lung assessed as radioactivity per gram of tissue at 20 mg/kg administered as single dose via gastric gavage measured after 6 hrs by autoradiographic analysis; assay type: ADME, organism-based; design: dose 20 mg/kg, dosed compound name [14C]Sunitinib; conditions: in vivo, po
In short: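 Sprague Dawley albino rats, ca 7-8 weeks old, dosed once by gastric gavage with [14C]sunitinib L-malate (15 mg freebase/kg, 100 µCi/kg). One male and one female killed by CO2 at 3, 6, 24, 72 and 168 h. Carcasses frozen in solid CO2/hexane, embedded and cut into 30 µm sagittal sections, then freeze-dried. Radioactivity quantified by whole-body autoradiography against standards by regression, background subtracted.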

Large intestine = assay: Drug concentration in male albino rat large intestine assessed as radioactivity per gram of tissue at 20 mg/kg administered as single dose via gastric gavage measured after 24 hrs by autoradiographic analysis; assay type: ADME, organism-based; design: dose 20 mg/kg, dosed compound name [14C]Sunitinib; conditions: in vivo, po
[7] = Drug concentration in male albino rat preputial gland assessed as radioactivity per gram of tissue at 20 mg/kg administered as single dose via gastric gavage measured after 72 hrs by autoradiographic analysis; assay type: ADME, organism-based; design: dose 20 mg/kg, dosed compound name [14C]Sunitinib; conditions: in vivo, po
[8] = Drug concentration in female albino rat uterus assessed as radioactivity per gram of tissue at 20 mg/kg administered as single dose via gastric gavage measured after 72 hrs by autoradiographic analysis; assay type: ADME, organism-based; design: dose 20 mg/kg, dosed compound name [14C]Sunitinib; conditions: in vivo, po
Thymus [9] = assay: Drug concentration in male Lister Hooded pigmented rat thymus assessed as radioactivity per gram of tissue at 20 mg/kg administered as single dose via gastric gavage measured after 24 hrs by autoradiographic analysis; assay type: ADME, organism-based; design: dose 20 mg/kg, dosed compound name [14C]Sunitinib; conditions: in vivo, po
Cynomolgus monkey [10] = assay: Cmax as total radioactivity in male cynomolgus monkey plasma at 6 mg/kg, po administered as single dose by LC/MS/MS analysis; assay type: ADME, organism-based, Macaca fascicularis; design: dose 6 mg/kg, dosed compound name [14C]Sunitinib, route oral; conditions: in vivo
In short: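 Cynomolgus monkeys of both sexes received one oral gavage of [14C]sunitinib L-malate at 6 mg/kg (37 µCi/kg). Femoral-vein blood was taken into heparin from 0.5 to 336 h. Plasma was kept cold and protected from light, then stored at -80 °C. Total radioactivity was by scintillation counting and sunitinib by methanol-extraction LC-MS-MS. Cmax was from raw data, t½ from the log-linear terminal slope, AUC(0-∞) by linear trapezoidal rule.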

Cynomolgus monkey [11] = assay: Terminal half life as total radioactivity in female cynomolgus monkey plasma at 6 mg/kg, po administered as single dose by LC/MS/MS analysis; assay type: ADME, organism-based, Macaca fascicularis; design: dose 6 mg/kg, dosed compound name [14C]Sunitinib, route oral; conditions: in vivo
Spleen [12] = assay: Drug concentration in male albino rat spleen assessed as radioactivity per gram of tissue at 20 mg/kg administered as single dose via gastric gavage measured after 24 hrs by autoradiographic analysis; assay type: ADME, organism-based; design: dose 20 mg/kg, dosed compound name [14C]Sunitinib; conditions: in vivo, po
Lung [13] = assay: Drug concentration in male albino rat lung assessed as radioactivity per gram of tissue at 20 mg/kg administered as single dose via gastric gavage measured after 6 hrs by autoradiographic analysis; assay type: ADME, organism-based; design: dose 20 mg/kg, dosed compound name [14C]Sunitinib; conditions: in vivo, po
Spleen [14] = assay: Drug concentration in female albino rat spleen assessed as radioactivity per gram of tissue at 20 mg/kg administered as single dose via gastric gavage measured after 72 hrs by autoradiographic analysis; assay type: ADME, organism-based; design: dose 20 mg/kg, dosed compound name [14C]Sunitinib; conditions: in vivo, po
[15] = Drug concentration in female albino rat bladder assessed as radioactivity per gram of tissue at 20 mg/kg administered as single dose via gastric gavage measured after 6 hrs by autoradiographic analysis; assay type: ADME, organism-based, Urinary bladder; design: dose 20 mg/kg, dosed compound name [14C]Sunitinib; conditions: in vivo, po; in short: as §2
Kidney [16] = assay: Drug concentration in female Lister Hooded pigmented rat kidney assessed as radioactivity per gram of tissue at 20 mg/kg administered as single dose via gastric gavage measured after 72 hrs by autoradiographic analysis; assay type: ADME, organism-based; design: dose 20 mg/kg, dosed compound name [14C]Sunitinib; conditions: in vivo, po; in short: as §1
[17] = Drug concentration in male Lister Hooded pigmented rat pituitary gland assessed as radioactivity per gram of tissue at 20 mg/kg administered as single dose via gastric gavage measured after 24 hrs by autoradiographic analysis; assay type: ADME, organism-based; design: dose 20 mg/kg, dosed compound name [14C]Sunitinib; conditions: in vivo, po
Homo sapiens [18] = assay: Apparent oral clearance as total radioactivity in human plasma at 50 mg, po administered as single dose measured up to 24 hrs by LC/MS/MS analysis; assay type: ADME, organism-based; design: dosed compound name [14C]Sunitinib; conditions: in vivo
Kidney [19] = assay: Drug concentration in male Lister Hooded pigmented rat kidney assessed as radioactivity per gram of tissue at 20 mg/kg administered as single dose via gastric gavage measured after 72 hrs by autoradiographic analysis; assay type: ADME, organism-based; design: dose 20 mg/kg, dosed compound name [14C]Sunitinib; conditions: in vivo, po
Zone of skin [20] = assay: Drug concentration in female albino rat abdomen skin assessed as radioactivity per gram of tissue at 20 mg/kg administered as single dose via gastric gavage measured after 6 hrs by autoradiographic analysis; assay type: ADME, organism-based; design: dose 20 mg/kg, dosed compound name [14C]Sunitinib; conditions: in vivo, po; in short: as §2
[21] = Drug concentration in male Lister Hooded pigmented rat eye assessed as radioactivity per gram of tissue at 20 mg/kg administered as single dose via gastric gavage measured after 336 hrs by autoradiographic analysis; assay type: ADME, organism-based; design: dose 20 mg/kg, dosed compound name [14C]Sunitinib; conditions: in vivo, po
[22] = Drug concentration in male albino rat testis assessed as radioactivity per gram of tissue at 20 mg/kg administered as single dose via gastric gavage measured after 72 hrs by autoradiographic analysis; assay type: ADME, organism-based; design: dose 20 mg/kg, dosed compound name [14C]Sunitinib; conditions: in vivo, po
Rattus norvegicus [23] = assay: Drug recovery in cage residue of male Sprague-Dawley rat at 15 mg/kg, po administered as single dose during 0 to 72 hrs by liquid scintillation counting; assay type: ADME, organism-based; design: dose 15 mg/kg, dosed compound name [14C]Sunitinib, route oral; conditions: in vivo
Stomach = assay: Drug concentration in female albino rat stomach assessed as radioactivity per gram of tissue at 20 mg/kg administered as single dose via gastric gavage measured after 6 hrs by autoradiographic analysis; assay type: ADME, organism-based; design: dose 20 mg/kg, dosed compound name [14C]Sunitinib; conditions: in vivo, po
Cynomolgus monkey [24] = assay: Tmax as total radioactivity in male cynomolgus monkey plasma at 6 mg/kg, po administered as single dose by LC/MS/MS analysis; assay type: ADME, organism-based, Macaca fascicularis; design: dose 6 mg/kg, dosed compound name [14C]Sunitinib, route oral; conditions: in vivo
Thymus [25] = assay: Drug concentration in female albino rat thymus assessed as radioactivity per gram of tissue at 20 mg/kg administered as single dose via gastric gavage measured after 3 hrs by autoradiographic analysis; assay type: ADME, organism-based; design: dose 20 mg/kg, dosed compound name [14C]Sunitinib; conditions: in vivo, po
Zone of skin [26] = assay: Drug concentration in male albino rat abdomen skin assessed as radioactivity per gram of tissue at 20 mg/kg administered as single dose via gastric gavage measured after 3 hrs by autoradiographic analysis; assay type: ADME, organism-based; design: dose 20 mg/kg, dosed compound name [14C]Sunitinib; conditions: in vivo, po

Radiolabel recovery (Cynomolgus monkey [1]): 90.7%
Radiolabel recovery [2]: 73.04 ugequiv
Radiolabel recovery (Rattus norvegicus [3]): 85.1%
Radiolabel recovery [4]: 7.51 ugequiv
beta t1/2 (Homo sapiens [5]): 28.2 h
Radiolabel recovery (Lung [6]): 16.19 ugequiv
Radiolabel recovery (Large intestine): 1.5 ugequiv
Radiolabel recovery [7]: 0.13 ugequiv
Radiolabel recovery [8]: 0.12 ugequiv
Radiolabel recovery (Thymus [9]): 0.67 ugequiv
Cmax (Cynomolgus monkey [10]): 243 ngequiv/ml
beta t1/2 (Cynomolgus monkey [11]): 121 h
Radiolabel recovery (Spleen [12]): 1.23 ugequiv
Radiolabel recovery (Lung [13]): 17.87 ugequiv
Radiolabel recovery (Spleen [14]): 0.27 ugequiv
Radiolabel recovery [15]: 6.2 ugequiv
Radiolabel recovery (Kidney [16]): 0.19 ugequiv
Radiolabel recovery [17]: 7.71 ugequiv
CL/F (Homo sapiens [18]): 23.5 L/h
Radiolabel recovery (Kidney [19]): 0.26 ugequiv
Radiolabel recovery (Zone of skin [20]): 4.73 ugequiv
Radiolabel recovery [21]: 39.4 ugequiv
Radiolabel recovery [22]: 0.39 ugequiv
Radiolabel recovery (Rattus norvegicus [23]): 1.5%
Radiolabel recovery (Stomach): 8.54 ugequiv
Tmax (Cynomolgus monkey [24]): 8 h
Radiolabel recovery (Thymus [25]): 9.36 ugequiv
Radiolabel recovery (Zone of skin [26]): 2.81 ugequiv
Structure (SMILES): CCN(CC)CCNC(=O)c1c(C)[nH]c(/[14CH]=C2\C(=O)Nc3ccc(F)cc32)c1C.O=C(O)C[C@H](O)C(=O)O

Reference: ChEMBL document CHEMBL3525900, “Pharmacokinetics, distribution, and metabolism of [14C]sunitinib in rats, monkeys, and humans” (Drug Metab Dispos, 2012)
